These entries were drawn from the full list.
Apaf1 activ = activates human Apaf-1 apoptosome | O14727 | Apaf-1 apoptosome caspase-3 activation, DEVD-Rh110 fluorescence; stronger effect = lower value | activity change, negative = activation, % at 20 µM | 330,000 compounds, 0.31% hits | AID 489031;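 active = activity change at or below -40% at 20 µM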
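System: Reconstituted apoptosome of Apaf-1, cytochrome c, caspase-9, procaspase-3 | Reagent: dATP, cytochrome c, and (Z-DEVD)2-Rh110 caspase-3 substrate | Times: 30 min compound preincubation and 50 min reaction, both room temperature | Detection: Caspase-3-released Rh110 fluorescence, 540 nm emission, 480 nm excitation | Measure: Caspase-3 activity via Apaf-1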
Rh110 interf act = counter-screen for Apaf-1 activators: fluorescence interference; shares compounds with Apaf1 activ; Rh110 fluorescence interference, quenched caspase reaction, Ex480/Em540; fluorescence interference (activity change), % at 20 µM, hits read low; 980 tested, under 10 active; AID 504616;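 active = mean activity change at or below -40% when tested at 20 µM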
Apaf-1 act conf = confirmation of human Apaf-1 activators | reconstituted apoptosome caspase-3 activity, DEVD-Rh110 fluorescence; stronger effect = lower value | activity change, negative = activation, % at 20 µM | shares compounds with Apaf1 activ | 980 compounds, 5% hits;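 active = mean activity change at or below -40%, meaning activation of 40% or more, at 20 µM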
Fluor interf act = counter-screen for Apaf-1 activators: fluorescence interference, dose response. shares compounds with Apaf1 activ. 55 tested, under 10 active. EC50, µM. fluorescence interference counterscreen, Apaf-1 activator assay; call rule not given here
Numbers without * were called inactive; nt = no result given.

SMILES	Apaf1 activ	Rh110 interf act	Apaf-1 act conf	others
C#CCOCCOCCOCCNc1nc(N2CCN(C(=O)[C@H](CCCCN)n3cc([C@@H](N)[C@H](C)CC)nn3)CC2)nc(N2CCN(C(=O)[C@H](CCC(=O)O)n3cc([C@@H](N)CCCCN)nn3)CC2)n1	47	nt	nt
Cc1cccc(NC(=O)CCN2CCC(C)CC2)c1	-54*	2	1
C#CCOCCOCCOCCNc1nc(N2CCN(C(=O)[C@H](CCCCN)n3cc([C@@H](N)CC(N)=O)nn3)CC2)nc(N2CCN(C(=O)[C@H](CCCCN)n3cc([C@@H](N)CC(N)=O)nn3)CC2)n1	55	nt	nt
COC(=O)c1ccccc1-c1ccc(C(c2c(C)[nH][nH]c2=O)c2c(C)[nH][nH]c2=O)o1	79	nt	nt
COCCCNC(=O)c1c(N)n(-c2ccccc2)c2nc3ccccc3nc12	84	nt	nt
CC(=O)N1CCN(C(=S)Nc2ccc(SC(F)F)cc2)CC1	96	nt	nt
CCc1ccccc1OCC(=O)Nc1ccc(N2CCCC2)cc1C	43	nt	nt
N#CCCn1cc(C(CC(=O)c2ccc(Br)cc2)C(=O)O)c2ccccc21 (stereo not drawn)	-67*	10	-48*	Fluor interf act=>100
Cc1cc(-c2ccccc2C(=O)NC2CCCCC2)on1	-149*	9	8
CN1CCN(CC(=O)N2CCn3c4c(c5cc(C6CCCCC6)ccc53)CCCC42)CC1 (stereo not drawn)	58	nt	nt
CC[C@@H](C)[C@H](CNC)NC[C@@H](Cc1cccc2ccccc12)NCCc1cccc(C(F)(F)F)c1	70	nt	nt
O/N=C(\c1ccccn1)C1CC1c1ccccc1 (stereo not drawn)	-63*	16	15
CCN1CCN(CCNC(=O)c2ccc3nc(-c4cccc(C)c4)c(-c4cccc(C)c4)nc3c2)CC1	47	nt	nt
O=C(O)c1cccc(NC2=C(N3CCOCC3)C(=O)c3ccccc3C2=O)c1	84	nt	nt
CCN1CCN(C(=O)CN(c2cc(OC)ccc2OC)S(C)(=O)=O)CC1	-191*	3	13
CCC1CCc2sc(C(=O)NCC(c3ccccc3OC)N3CCCC3)cc2C1 (stereo not drawn)	49	nt	nt
C[C@H](CCC(=O)NCC(=O)O)[C@H]1CC[C@H]2[C@@H]3[C@H](O)C[C@@H]4C[C@H](O)CC[C@]4(C)[C@H]3C[C@H](O)[C@]12C	-9	nt	nt
CN(Cc1c(F)cccc1Cl)c1nnnn1-c1ccccc1	-64*	8	9
O=C(O)c1ccc2c(c1)-c1nc3ccccc3n1C2=O	-113*	-2	-1
Cc1ccn2c(NC3CCCCC3)c(-c3cccc(SC4CCCCC4)c3)nc2c1	40	nt	nt
CC(C)C[C@H]1CN=C(Nc2ccccc2)N1CC1CCC(C(C)(C)C)CC1 (stereo partly drawn)	56	nt	nt
CCN1CCN(C2=C(NS(=O)(=O)c3ccc(C)cc3)C(=O)c3ccccc3C2=O)CC1	77	nt	nt
C=C(C)C(=O)Nc1cccc(C2=NOC3(C2)C[C@H](C(N)=O)N(C(=O)COc2ccc(Cl)cc2)C3)c1 (stereo partly drawn)	-344*	0	-127*	Fluor interf act=>100
CC1(C)Cc2c(sc(NC(=O)COc3cccc4ccccc34)c2C#N)C(C)(C)N1	46	nt	nt
CCN(CC)CCn1c2c(c(SCC(=O)Nc3nccs3)nc1=O)CCCC2	-50*	-4	10
SMILES	Apaf1 activ	Rh110 interf act	Apaf-1 act conf	others
CCOCCCNC1=C(Cl)C(=O)c2ccccc2C1=O	48	nt	nt
CC(=O)Nc1ccc(N2CC(C)(C)C2=O)cc1	-58*	6	11
COC(=O)CCC(=O)OC1(C)C(=O)C2=CN(C(CO)CO)C(c3ccc(OC)cc3)=CC2=C(Br)C1=O (stereo not drawn)	81	nt	nt
COc1cc(NC(=O)c2ccnc(N)c2)cc(C(=O)Nc2cccc(C(F)(F)F)c2)c1	-261*	13	15
COC(=O)C1=C(C)N(Cc2ccccc2)C(=NCCc2cccnc2)N[C@H]1c1ccc(Br)cc1	51	nt	nt
COC(=O)c1cccc(C23CC4(C2)[C@H](CN(CC2CCCCC2)[C@@H]4c2ccccc2)C3c2ccccc2)c1 (stereo partly drawn)	40	nt	nt
Cc1ccc(S(=O)(=O)CCC(=O)NCc2ccccc2)cc1	-64*	4	8
Cc1ccccc1C(=O)c1cccn1CC(=O)NCc1ccc(Cl)cc1	-92*	7	16
Cc1ccc(NC(=O)c2ccc(OC(=O)COc3ccc(Cl)cc3C)cc2)cc1	-486*	-6	8
CCOC(=O)N1CCN(C2=C(NS(=O)(=O)c3ccc(C)cc3)C(=O)c3ccccc3C2=O)CC1	86	nt	nt
COc1ccc(-c2nn(-c3ccccc3)cc2/C=C(\C#N)C(N)=O)cc1[N+](=O)[O-]	-53*	-1	-29
O=C1c2ccccc2C(=O)C12OC2c1cccc2ccccc12 (stereo not drawn)	94	nt	nt
CCCCCCSc1cc(-c2nc3ccc(C)cn3c2NCCCC)ccc1OC	46	nt	nt
C#CCOCCOCCOCCNc1nc(N2CCN(C(=O)CCCCCCCCCCNC(=O)[C@H](CCCCN)n3cc(C)nn3)CC2)nc(N2CCN(C(=O)CCCCCCCCCCNC(=O)[C@@H]([C@H](C)O)n3cc(C)nn3)CC2)n1	54	nt	nt
O=C(Cc1cccc(C(F)(F)F)c1)OCC(=O)N1CCN(S(=O)(=O)c2ccc(Cl)cc2)CC1	51	nt	nt
CCSc1ncc(Cl)c(C(=O)Nc2ccc(S(=O)(=O)Nc3ncccn3)cc2)n1	-76*	0	6
CC[C@@H](C)[C@@H]1CN([C@@H](C)CN2CCC[C@H]2CN2C(N)=NC[C@H]2CC(C)C)C(=N)N1CCc1ccc(Cl)c(Cl)c1	52	nt	nt
Cc1ccccc1NC(=O)CSc1nnc(NC(=O)c2ccco2)s1	-66*	-4	4
CCCC(=Nc1ccc(N)cc1)C1=C(O)C(C(=O)OC)C(C)(C)CC1=O (stereo not drawn)	67	nt	nt
c1ccc(-c2c(-c3ccccc3)n(Cc3ccco3)c3ncnc(NCCCn4ccnc4)c23)cc1	42	nt	nt
CCCCCC#CCC#CCC#CCC#CCCCC(=O)O	41	nt	nt
O=C1Cc2cc(S(=O)(=O)N3CCNCC3)ccc2N1	40	nt	nt
Nn1c(SCCOc2ccc(Cl)cc2)nnc1-c1cccnc1	-44*	13	16
Cc1oc2c(c1C(=O)NCc1cccnc1)C(=O)c1ccccc1C2=O	86	nt	nt
CCn1c2ccccc2c2c3ncc4cccn4c3ccc21	62	nt	nt
SMILES	Apaf1 activ	Rh110 interf act	Apaf-1 act conf	others
CN1CCC[C@@H]1CCNC(=O)c1c(-c2ccc3c(c2)OCO3)noc1-c1ccsc1	40	nt	nt
O=C(NC1(O)C(=O)c2ccccc2C1=O)c1ccc(C(F)(F)F)cc1	96	nt	nt
O=c1[nH]c(Nc2ccc(F)cc2)cc2ccccc12	95	nt	nt
CCCCNC(=O)C(C1CCCCC1)N(CCN(C)C)C(=O)CCCN1C(=O)NC(c2ccc(-c3ccccc3)cc2)C(C(=O)OCc2ccccc2)=C1C (stereo not drawn)	64	nt	nt
COCCN(Cc1ccccc1)C(=O)C1CCN(S(=O)(=O)c2ccc3c(c2)OCCO3)CC1	49	nt	nt
COC(C[C@H]1O[C@@H]1C(=O)[C@H](C)OCc1ccccc1)OC	48	nt	nt
C#CCOCCOCCOCCNc1nc(N2CCN(C(=O)[C@H]([C@@H](C)CC)n3cc([C@@H](N)CO)nn3)CC2)nc(N2CCN(C(=O)[C@H](Cc3cc4ccccc4[nH]3)n3cc([C@@H](N)Cc4ccc(O)cc4)nn3)CC2)n1	57	nt	nt
CN(CC(=O)Nc1ccc(Cl)c(C(F)(F)F)c1)C(=O)CC1Sc2ccccc2NC1=O (stereo not drawn)	51	nt	nt
O=C(/C=C/c1ccc(-c2ccccc2[N+](=O)[O-])o1)c1ccco1	43	nt	nt
O=C1c2ccccc2-c2onc3ccc(NCc4ccco4)c1c23	69	nt	nt
O=C(O)c1cccc(NC2=C(n3nnc4ccccc43)C(=O)c3ccccc3C2=O)c1	58	nt	nt
COc1cc([N+](=O)[O-])ccc1NC(=O)NNC(=O)c1sccc1C	-60*	8	12
Cc1ccc(-n2nc3c(c2NC(=O)c2ccco2)CS(=O)(=O)C3)cc1C	-391*	-9	8
FC(F)(F)c1ccc(CN2C[C@@H]3C(c4ccc(Cl)nc4)C4(c5cccnc5)CC3(C4)[C@H]2c2ccccc2)cc1 (stereo partly drawn)	42	nt	nt
O=C(O)c1ccc(NC2=C/C(=N/S(=O)(=O)c3ccccc3)c3ccccc3C2=O)cc1	96	nt	nt

Assay outcomes deposited in PubChem by Sanford-Burnham Center for Chemical Genomics.
